pIC50: −log10 of the molar value.
Legend:
B2 bradykinin receptor = target: T1, B2 bradykinin receptor (Cavia porcellus, UniProt O70526); experiment: In vitro for inhibition of specific binding of [3H]BK (0.06 nM) to bradykinin receptor B2 in guinea pig ileum membrane preparations.; format: cell membranes
T1 sequence (O70526 whole entry): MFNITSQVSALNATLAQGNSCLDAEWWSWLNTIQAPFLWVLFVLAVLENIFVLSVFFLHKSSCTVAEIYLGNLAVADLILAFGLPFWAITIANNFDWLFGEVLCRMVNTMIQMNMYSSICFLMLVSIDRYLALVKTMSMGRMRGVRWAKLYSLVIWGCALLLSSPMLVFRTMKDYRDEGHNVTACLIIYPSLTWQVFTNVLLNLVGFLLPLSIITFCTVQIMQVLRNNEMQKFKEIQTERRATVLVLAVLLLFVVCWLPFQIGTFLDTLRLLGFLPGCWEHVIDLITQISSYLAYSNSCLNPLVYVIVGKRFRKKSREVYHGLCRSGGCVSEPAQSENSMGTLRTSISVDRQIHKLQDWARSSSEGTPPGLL
Summary of the method: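 Ileal membranes from male Hartley guinea pigs, prepared in TES/1,10-phenanthroline pH 6.8 by 1000g then 100000g spins. Assay buffer held bacitracin, DTT, 1 μM captopril and 0.1% BSA. Membranes (0.2 mg protein/mL) incubated with [3H]BK (final 0.06 nM) and varying compound concentrations for 60 min at room temperature. Bound ligand filtered on GF/B and counted by scintillation; nonspecific binding taken with 1 μM unlabeled BK.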

[1] = Compound at a dose of 10 mg/kg was orally administered to rats and Half-life value was reported; format: ADME, organism-based; design: dose 10 mg/kg, route oral; conditions: rat, in vivo, po
Summary of the method: (§1)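 Male Sprague-Dawley rats (3), starved overnight, given compound orally in 0.5% methocel (0.5 mL/100 g). Femoral-artery blood sampled at 0, 0.5, 1, 2, 4 and 6 h. Intravenous arm used a DMSO solution into the femoral vein, sampled 0 min–6 h. Plasma extracted with CHCl3, dried, reconstituted in MeOH and quantified by HPLC peak area against spiked time-0 plasma standards.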

Cavia porcellus = experiment: In vivo functional antagonistic activity against BK-induced bronchoconstriction in guinea pigs at an oral dose of 1 mg/kg.
Summary of the method: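 Male Hartley guinea pigs (470-750 g), fasted, anesthetized with pentobarbital (30 mg/kg ip), ventilated, given alcuronium iv and propranolol sc. BK (5 μg/kg iv) raised pulmonary insufflation pressure, measured by modified Konzett–Rössler. Compound in 0.5% methylcellulose, or vehicle, was given by oesophageal cannula. BK was repeated 30 min later. Response expressed as ΔPIP after drug over ΔPIP before drug ×100; Student's t-test vs control.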

[2] = Compound at a dose of 10 mg/kg was orally administered to rats and maximum plasma concentration was reported; format: ADME, organism-based; design: dose 10 mg/kg, route oral; conditions: rat, po; summary of the method: as §1
[3] = Compound at a dose of 10 mg/kg was orally administered to rats and Bioavailability was reported; format: ADME, organism-based; conditions: rat, in vivo, po, read-out: BA; summary of the method: as §1
[4] = Compound at a dose of 10 mg/kg was orally administered to rats and Area under curve was reported; format: ADME, organism-based; design: dose 10 mg/kg, route oral; conditions: rat, in vivo, po; summary of the method: as §1

| pIC50 (B2 bradykinin receptor) | Structure (SMILES) | further results |
| --- | --- | --- |
| 6.30 | CC(=O)OCC(=O)N(C)c1ccc(Cl)c(COc2cccn3c(Br)c(C)nc23)c1Cl | – |
| 6.31 | Cc1nc2c(OCc3c(Cl)ccc(Cl)c3Cl)cccn2c1Br | – |
| 8.05 | CCNC(=O)NCC(=O)N(C)c1ccc(Cl)c(COc2cccn3c(Br)c(C)nc23)c1Cl | half-life [1]: 30 min; inhibition in vivo at 1 mg/kg (Cavia porcellus): 57.2%; Cmax [2]: 52600 ng/mL; bioavailability [3]: 75%; AUC [4]: 58900 ng·h/mL |
| 6.09 | CC(=O)NCCC(=O)N(C)c1ccc(Cl)c(COc2cccn3c(Br)c(C)nc23)c1Cl | – |
| 5.00 | CCc1cn2cccc(OCc3c(Cl)cccc3Cl)c2n1 | – |
| 5.12 | Cc1nc2c(OCc3c(Cl)cccc3Cl)cccn2c1CO | – |
| 6.42 | Cc1nc2c(OCc3c(Cl)ccc(N(C)C(=O)CN)c3Cl)cccn2c1Br | – |
| 5.82 | Cc1nc2c(OCc3c(Cl)ccc(N)c3Cl)cccn2c1Br | – |
| 6.82 | CCN(C(C)=O)c1ccc(Cl)c(COc2cccn3c(Br)c(C)nc23)c1Cl | – |
| < 4.00 | Cc1nc2c(/C=C/c3c(Cl)cccc3Cl)cccn2c1Br | – |
| < 4.00 | Cc1nc2c(NC(=O)c3c(Cl)cccc3Cl)cccn2c1Cl | – |
| 6.64 | Cc1nc2c(OCc3c(Cl)cccc3Cl)cccn2c1Br | – |
| 5.12 | C#CCOCc1c(C)nc2c(OCc3c(Cl)cccc3Cl)cccn12 | – |
| 5.74 | Cc1nc2c(OCc3c(F)cccc3F)cccn2c1Cl | – |
| 7.34 | CNC(=O)NCC(=O)N(C)c1ccc(Cl)c(COc2cccn3c(Br)c(C)nc23)c1Cl | inhibition in vivo at 1 mg/kg (Cavia porcellus): 41.5% |
| 7.72 | CCC(=O)NCC(=O)N(C)c1ccc(Cl)c(COc2cccn3c(Br)c(C)nc23)c1Cl | inhibition in vivo at 1 mg/kg (Cavia porcellus): 48.4% |
| 6.38 | CC(=O)N(C)c1c(Cl)cc(Cl)c(COc2cccn3c(Br)c(C)nc23)c1Cl | – |
| 6.24 | Cc1nc2c(OCc3c(Cl)ccc(N(C)C(=O)CNS(C)(=O)=O)c3Cl)cccn2c1Br | inhibition in vivo at 1 mg/kg (Cavia porcellus): 48.4% |
| 8.62 | Cc1nc2c(OCc3c(Cl)ccc(N(C)C(=O)CNC(=O)CN(C)C)c3Cl)cccn2c1Br | half-life [1]: 18 min; inhibition in vivo at 1 mg/kg (Cavia porcellus): 72.4%; Cmax [2]: 290 ng/mL; bioavailability [3]: 32.8%; AUC [4]: 940 ng·h/mL |
| 8.05 | CCCC(=O)NCC(=O)N(C)c1ccc(Cl)c(COc2cccn3c(Br)c(C)nc23)c1Cl | half-life [1]: 18 min; inhibition in vivo at 1 mg/kg (Cavia porcellus): 52.7%; Cmax [2]: 9970 ng/mL; bioavailability [3]: 90%; AUC [4]: 11700 ng·h/mL |
| 7.80 | CC(=O)NCC(=O)N(C)c1ccc(Cl)c(COc2cccn3c(Br)c(C)nc23)c1Cl | – |
| 6.39 | CCN(C)c1ccc(Cl)c(COc2cccn3c(Br)c(C)nc23)c1Cl | – |
| < 4.00 | Cc1nc2c(COc3c(Cl)cccc3Cl)cccn2c1Br | – |
| 6.46 | CNC(=O)N(C)c1ccc(Cl)c(COc2cccn3c(Br)c(C)nc23)c1Cl | – |
| 5.85 | COC(=O)N(C)c1ccc(Cl)c(COc2cccn3c(Br)c(C)nc23)c1Cl | – |

| pIC50 (B2 bradykinin receptor) | Structure (SMILES) | further results |
| --- | --- | --- |
| 5.82 | Cc1nc2c(OCc3c(F)cccc3Cl)cccn2c1Br | – |
| < 4.00 | FC(F)(F)c1cn2cccc(OCc3c(Cl)cccc3Cl)c2n1 | – |
| 5.35 | Cc1cn2cccc(OCc3c(Cl)cccc3Cl)c2n1 | – |
| < 4.00 | Cc1nc2c(C(=O)Oc3c(Cl)cccc3Cl)cccn2c1Br | – |
| 7.27 | CC(=O)N(C)c1ccc(Cl)c(COc2cccn3c(Br)c(C)nc23)c1Cl | – |
| 7.80 | CC(=O)NCC(=O)N(C)c1ccc(Cl)c(COc2cccn3c(Br)c(C)nc23)c1Cl.Cl | half-life [1]: 25.2 min; inhibition in vivo at 1 mg/kg (Cavia porcellus): 62.3%; Cmax [2]: 3640 ng/mL; AUC [4]: 3150 ng·h/mL |
| 6.27 | COc1ccc(Cl)c(COc2cccn3c(Br)c(C)nc23)c1Cl | – |
| 7.38 | Cc1nc2c(OCc3c(Cl)ccc([N+](=O)[O-])c3Cl)cccn2c1Br | – |
| 6.11 | CC(=O)NC(C)C(=O)N(C)c1ccc(Cl)c(COc2cccn3c(Br)c(C)nc23)c1Cl (stereo not drawn) | – |
| 7.14 | CCC(=O)N(C)c1ccc(Cl)c(COc2cccn3c(Br)c(C)nc23)c1Cl | – |
| 5.92 | Cc1nc2c(NCc3c(Cl)cccc3Cl)cccn2c1Cl | – |
| 4.51 | CCn1c(C)cc(C#N)c1-c1ccc(COc2cc(C)nc3ccccc23)cc1 | – |
| 5.74 | CC(=O)Nc1ccc(Cl)c(COc2cccn3c(Br)c(C)nc23)c1Cl | – |
| < 4.00 | CCOC(=O)c1c(C)nc2c(OCc3c(Cl)cccc3Cl)cccn12 | – |
| < 4.00 | CC(=O)N(Cc1c(Cl)cccc1Cl)c1cccn2c(Br)c(C)nc12 | – |
| < 4.00 | Cc1nc2c(C(=O)Nc3c(Cl)cccc3Cl)cccn2c1Br | – |
| 4.51 | Clc1cccc(Cl)c1COc1cccn2ccnc12 | – |
| 8.11 | CCCCC(=O)NCC(=O)N(C)c1ccc(Cl)c(COc2cccn3c(Br)c(C)nc23)c1Cl | inhibition in vivo at 1 mg/kg (Cavia porcellus): 29.7% |
| 7.59 | CCCNC(=O)NCC(=O)N(C)c1ccc(Cl)c(COc2cccn3c(Br)c(C)nc23)c1Cl | inhibition in vivo at 1 mg/kg (Cavia porcellus): 62.4% |
| 5.68 | Cc1nc2c(OCc3c(Cl)ccc(N(C)S(C)(=O)=O)c3Cl)cccn2c1Br | – |
| 6.24 | COCC(=O)N(C)c1ccc(Cl)c(COc2cccn3c(Br)c(C)nc23)c1Cl | – |
| 5.80 | CC(=O)N(C)CC(=O)N(C)c1ccc(Cl)c(COc2cccn3c(Br)c(C)nc23)c1Cl | – |
| 5.77 | Cc1nc2c(OCc3c(Br)cccc3Br)cccn2c1Cl | – |
| 6.70 | Cc1nc2c(OCc3c(Cl)cccc3Cl)cccn2c1Cl | – |
